Results as given in ChEMBL document CHEMBL4334435, “A focused structure-activity relationship study of psoralen-based immunoproteasome inhibitors” (Medchemcomm, 2019).
pIC50: −log10 of the molar value. Each block holds one compound with its values, some of them ahead of it. Calls of active or inactive are those of the source. The calls are words filed in the database; no cut-off is given here.

What was measured:
[1] = target: T1, Proteasome subunit beta type-8 (Homo sapiens, UniProt P28062); assay: Inhibition of human immunoproteasome beta 5i subunit using Suc-LLVY-AMC as substrate preincubated for 30 mins followed by substrate addition and measured for 120 mins by fluorescence based assay
T1 sequence (P28062 whole entry): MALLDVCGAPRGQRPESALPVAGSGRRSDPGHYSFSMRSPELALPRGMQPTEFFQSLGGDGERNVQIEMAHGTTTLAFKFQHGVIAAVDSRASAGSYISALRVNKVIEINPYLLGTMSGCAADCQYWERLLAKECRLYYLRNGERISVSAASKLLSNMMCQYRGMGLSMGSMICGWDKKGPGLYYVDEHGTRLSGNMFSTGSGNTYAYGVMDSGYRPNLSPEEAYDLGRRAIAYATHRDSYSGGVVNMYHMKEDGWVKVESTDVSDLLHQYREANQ

[2] = target: T2, Proteasome subunit beta type-10 (Homo sapiens) (UniProt P40306); assay: Inhibition of human immunoproteasome beta 2i subunit at 10 uM using Boc-LRR-AMC as substrate preincubated for 30 mins followed by substrate addition measured for 120 mins by fluorescence based assay
T2 sequence (whole entry): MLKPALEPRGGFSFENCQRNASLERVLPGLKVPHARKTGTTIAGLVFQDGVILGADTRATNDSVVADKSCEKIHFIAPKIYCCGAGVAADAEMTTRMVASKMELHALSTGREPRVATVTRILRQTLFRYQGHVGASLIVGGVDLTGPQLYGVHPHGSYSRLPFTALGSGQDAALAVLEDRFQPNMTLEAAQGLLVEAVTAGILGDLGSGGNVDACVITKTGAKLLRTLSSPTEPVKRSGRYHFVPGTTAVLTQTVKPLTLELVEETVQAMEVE
How it was run: (§1)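 Purified human immunoproteasome or constitutive proteasome subunit activities measured with fluorogenic substrates in presence of 10 μM compound; reported as residual activity.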

[3] = target: T3, Proteasome subunit beta type-9 (Homo sapiens) (UniProt P28065); assay: Inhibition of human immunoproteasome beta 1i subunit at 10 uM using Ac-PAL-AMC as substrate preincubated for 30 mins followed by substrate addition measured for 120 mins by fluorescence based assay; how it was run: as §1
T3 sequence (whole entry): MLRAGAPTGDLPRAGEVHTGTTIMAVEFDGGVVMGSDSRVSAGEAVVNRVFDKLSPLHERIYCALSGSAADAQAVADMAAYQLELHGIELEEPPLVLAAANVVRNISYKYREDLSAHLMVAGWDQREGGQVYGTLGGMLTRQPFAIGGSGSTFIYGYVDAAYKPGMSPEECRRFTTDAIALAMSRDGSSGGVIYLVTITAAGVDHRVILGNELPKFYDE

[4] = target: T4, Proteasome Macropain subunit MB1 (Homo sapiens, UniProt P28074); assay: Inhibition of human constitutive proteasome beta 5 subunit at 10 uM using Suc-LLVY-AMC as substrate preincubated for 30 mins followed by substrate addition measured for 120 mins by fluorescence based assay; settings: 2 h; how it was run: as §1
T4 sequence (P28074 whole entry): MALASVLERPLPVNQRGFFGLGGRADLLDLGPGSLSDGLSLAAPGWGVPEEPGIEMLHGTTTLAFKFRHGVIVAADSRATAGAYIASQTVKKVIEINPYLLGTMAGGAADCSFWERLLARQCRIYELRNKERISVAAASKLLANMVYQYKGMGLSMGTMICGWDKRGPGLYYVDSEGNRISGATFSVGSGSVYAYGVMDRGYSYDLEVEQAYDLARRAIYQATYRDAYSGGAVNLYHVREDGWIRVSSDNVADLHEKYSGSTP

[5] = target: T5, Proteasome subunit beta type-10 (Homo sapiens, UniProt P40306); assay: Inhibition of human immunoproteasome beta 2i subunit using Boc-LRR-AMC as substrate preincubated for 30 mins followed by substrate addition measured for 120 mins by fluorescence based assay
T5 sequence (P40306 whole entry): T2 sequence (whole entry)

[6] = target: T6, Proteasome subunit beta type-9 (Homo sapiens, UniProt P28065); assay: Inhibition of human immunoproteasome beta 1i subunit using Ac-PAL-AMC as substrate preincubated for 30 mins followed by substrate addition measured for 120 mins by fluorescence based assay
T6 sequence (P28065 whole entry): T3 sequence (whole entry)

[7] = target: T4, Proteasome Macropain subunit MB1; assay: Inhibition of human constitutive proteasome beta 5 subunit using Suc-LLVY-AMC as substrate preincubated for 30 mins followed by substrate addition measured for 120 mins by fluorescence based assay
[8] = target: T7, Proteasome subunit beta type-8 (Homo sapiens) (UniProt P28062); assay: Inhibition of human immunoproteasome beta 5i subunit using Suc-LLVY-AMC as substrate assessed as residual activity at 10 uM preincubated for 30 mins followed by substrate addition measured for 120 mins by fluorescence based assay relative to control; how it was run: as §1
T7 sequence (whole entry): T1 sequence (P28062 whole entry)

[9] = target: T7, Proteasome subunit beta type-8 (Homo sapiens); assay: Irreversible inhibition of human immunoproteasome beta 5i subunit assessed as recovery of enzyme activity at 1060 nM using Suc-LLVY-AMC as substrate preincubated for 30 mins followed by 100-fold diluted substrate addition by rapid dilution assay relative to control; design: scale not given: the % may be the effect or the level left
[10] = target: T1, Proteasome subunit beta type-8; assay: Inhibition of 20S immunoproteasome beta 5 chymotrypsin-like activity in human THP-1 cell lysates using Suc-LLVY-AMC as substrate preincubated for 30 mins followed by substrate addition and measured for 90 mins by fluorescence based assay; assay type: subcellular, Lysate
How it was run: (§2)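 Compounds incubated with cell lysates (HeLa: predominantly constitutive proteasome; THP-1: high immunoproteasome) and beta5 activity read with fluorogenic Suc-LLVY-AMC; IC50 determined.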

[11] = target: T7, Proteasome subunit beta type-8 (Homo sapiens); assay: Inhibition of 26S immunoproteasome beta 5 chymotrypsin-like activity in human THP-1 intact cells using […] as substrate after 2 hrs by luciferase based assay; assay type: cell-based
[12] = target: T7, Proteasome subunit beta type-8 (Homo sapiens); assay: Inhibition of 26S immunoproteasome beta 5 chymotrypsin-like activity in human HeLa intact cells using […] as substrate after 2 hrs by luciferase based assay; assay type: cell-based
[13] = tested on: PBMC; assay: Inhibition of LPS-induced IL-6 secretion in human PBMC at 10 uM preincubated for 1 hr followed by LPS addition and measured after 24 hrs by cytometric bead array-based FACS analysis; assay type: functional, cell-based
[14] = tested on: PBMC; assay: Inhibition of LPS-induced IL-10 secretion in human PBMC at 10 uM preincubated for 1 hr followed by LPS addition and measured after 24 hrs by cytometric bead array-based FACS analysis; assay type: functional, cell-based
[15] = tested on: PBMC; assay: Inhibition of LPS-induced IL-1beta production in human PBMC at 10 uM preincubated for 1 hr followed by LPS addition and measured after 24 hrs by cytometric bead array-based FACS analysis; assay type: functional, cell-based
[16] = tested on: PBMC; assay: Inhibition of LPS-induced IL-8 production in human PBMC at 10 uM preincubated for 1 hr followed by LPS addition and measured after 24 hrs by cytometric bead array-based FACS analysis; assay type: functional, cell-based
[17] = tested on: PBMC; assay: Inhibition of LPS-induced IL-12p70 production in human PBMC at 10 uM preincubated for 1 hr followed by LPS addition and measured after 24 hrs by cytometric bead array-based FACS analysis; assay type: functional, cell-based
[18] = tested on: PBMC; assay: Inhibition of LPS-induced TNFalpha production in human PBMC at 10 uM preincubated for 1 hr followed by LPS addition and measured after 24 hrs by cytometric bead array-based FACS analysis; assay type: functional, cell-based
[19] = target: T7, Proteasome subunit beta type-8 (Homo sapiens); assay: Time-dependent inhibition of human immunoproteasome beta 5i subunit assessed as increase in IC50 value using Suc-LLVY-AMC as substrate co-incubated with substrate without preincubation by fluorescence based analysis relative to 30 mins preincubated compound-treated control
How it was run: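 IC50 against immunoproteasome beta5i (Suc-LLVY-AMC) determined without pre-incubating compound with enzyme before substrate addition, compared against pre-incubated assay.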

[20] = target: T7, Proteasome subunit beta type-8 (Homo sapiens); assay: Inhibition of 20S immunoproteasome beta 5 chymotrypsin-like activity in human HeLa cell lysates using Suc-LLVY-AMC as substrate preincubated for 30 mins followed by substrate addition and measured for 90 mins by fluorescence based assay; assay type: subcellular; settings: Lysate; how it was run: as §2
[21] = species on record: Homo sapiens; assay: Selectivity ratio of IC50 for human constitutive proteasome beta 5 subunit to IC50 for human immunoproteasome beta 5i subunit

SMILES: COc1ccccc1-c1coc2cc3oc(=O)c(-c4nsc(=O)o4)c(C)c3cc12
- pIC50 [1]: 6.64
- inhibition [2]: inactive
- inhibition [3]: inactive
- inhibition (INH) [4]: Not Active
- IC50 [5]: Nd(Insoluble)
- IC50 [6]: Nd(Insoluble)
- IC50 [7]: Nd(Insoluble)

SMILES: COc1cccc(-c2coc3cc4oc(=O)c(-c5nsc(=O)o5)c(C)c4cc23)c1
- pIC50 [1]: 6.65
- inhibition [2]: inactive
- inhibition [3]: inactive
- inhibition (INH) [4]: Not Active
- IC50 [5]: Nd(Insoluble)
- IC50 [6]: Nd(Insoluble)
- IC50 [7]: Nd(Insoluble)

SMILES: Cc1cccc(-c2coc3cc4oc(=O)c(-c5nsc(=O)o5)c(C)c4cc23)c1
- pIC50 [1]: 6.44
- inhibition [2]: inactive
- inhibition [3]: inactive
- inhibition (INH) [4]: Not Active
- IC50 [5]: Nd(Insoluble)
- IC50 [6]: Nd(Insoluble)
- IC50 [7]: Nd(Insoluble)

SMILES: Cc1c(-c2nsc(=O)o2)c(=O)oc2cc3occ(-c4ccc(F)cc4)c3cc12
- pIC50 [1]: 6.70
- inhibition [2]: inactive
- inhibition [3]: inactive
- inhibition (INH) [4]: Not Active
- IC50 [5]: Nd(Insoluble)
- IC50 [6]: Nd(Insoluble)
- IC50 [7]: Nd(Insoluble)

SMILES: Cc1c(-c2nsc(=O)o2)c(=O)oc2cc3occ(-c4ccccc4)c3cc12
- pIC50 [1]: 7.89
- Ratio IC50 [21]: 80

SMILES: Cc1c(-c2nsc(=O)o2)c(=O)oc2cc3occ(-c4ccc(Br)cc4)c3cc12
- pIC50 [1]: 6.45
- inhibition [2]: inactive
- inhibition [3]: inactive
- inhibition (INH) [4]: Not Active
- IC50 [5]: Nd(Insoluble)
- IC50 [6]: Nd(Insoluble)
- IC50 [7]: Nd(Insoluble)

SMILES: CCc1ccc(-c2coc3cc4oc(=O)c(-c5nsc(=O)o5)c(C)c4cc23)cc1
- pIC50 [1]: 6.76
- inhibition [2]: inactive
- inhibition [3]: inactive
- inhibition (INH) [4]: Not Active
- pIC50 [10]: 5.82
- inhibition [11]: inactive
- inhibition [12]: inactive
- inhibition [13]: Active
- inhibition [14]: Active
- inhibition [15]: inactive
- inhibition [16]: inactive
- inhibition [17]: inactive
- inhibition [18]: inactive
- inhibition [19]: Active
- inhibition [20]: Active
- IC50 [5]: Nd(Insoluble)
- IC50 [6]: Nd(Insoluble)
- IC50 [7]: Nd(Insoluble)

SMILES: Cc1c(-c2nsc(=O)o2)c(=O)oc2cc3occ(C4CCC4)c3cc12
- pIC50 [1]: 6.36
- inhibition [2]: inactive
- inhibition [3]: inactive
- inhibition (INH) [4]: Not Active
- IC50 [5]: Nd(Insoluble)
- IC50 [6]: Nd(Insoluble)
- IC50 [7]: Nd(Insoluble)

SMILES: Cc1c(-c2nsc(=O)o2)c(=O)oc2cc3occ(-c4cccs4)c3cc12
- pIC50 [1]: 6.85
- inhibition [2]: inactive
- inhibition [3]: inactive
- inhibition (INH) [4]: Not Active
- inhibition [19]: Active
- IC50 [5]: Nd(Insoluble)
- IC50 [6]: Nd(Insoluble)
- IC50 [7]: Nd(Insoluble)

The next lines start with results.

- Activity [8]: 62%
SMILES: Cc1c(CC(=O)ON2C(=O)CCC2=O)c(=O)oc2cc3occ(C4CCCCC4)c3cc12

- pIC50 [1]: 6.58
- inhibition [2]: inactive
- inhibition [3]: inactive
- inhibition (INH) [4]: Not Active
- IC50 [5]: Nd(Insoluble)
- IC50 [6]: Nd(Insoluble)
- IC50 [7]: Nd(Insoluble)
SMILES: Cc1c(-c2nsc(=O)o2)c(=O)oc2cc3occ(C4CCCC4)c3cc12

- pIC50 [1]: 6.97
- Activity [9]: 22%
- inhibition [2]: inactive
- inhibition [3]: inactive
- inhibition (INH) [4]: Not Active
- pIC50 [10]: 6.00
- inhibition [11]: inactive
- inhibition [12]: inactive
- inhibition [19]: Active
- inhibition [20]: Active
- IC50 [5]: Nd(Insoluble)
- IC50 [6]: Nd(Insoluble)
- IC50 [7]: Nd(Insoluble)
SMILES: Cc1c(-c2nsc(=O)o2)c(=O)oc2cc3occ(C4CCCCC4)c3cc12
- inhibition [13]: Active
- inhibition [14]: Active
- inhibition [15]: inactive
- inhibition [16]: inactive
- inhibition [17]: inactive
- inhibition [18]: inactive

- Activity [8]: 111%
SMILES: Cc1c(CCC(=O)N(C)CC#N)c(=O)oc2cc3occ(C4CCCCC4)c3cc12

- Activity [8]: 101%
SMILES: Cc1c(CC(=O)N(C)CC#N)c(=O)oc2cc3occ(C4CCCCC4)c3cc12

- Activity [8]: 102%
SMILES: Cc1c(CCC(=O)NCC#N)c(=O)oc2cc3occ(C4CCCCC4)c3cc12

- pIC50 [1]: 5.74
SMILES: Cc1c(CCC(=O)ON2C(=O)CCC2=O)c(=O)oc2cc3occ(C4CCCCC4)c3cc12

- Activity [8]: 99%
SMILES: Cc1c(CC(=O)NCC#N)c(=O)oc2cc3occ(C4CCCCC4)c3cc12
